Reference: ChEMBL document CHEMBL1138791, “Acyl sulfonamide anti-proliferatives: benzene substituent structure-activity relationships for a novel class of antitumor agents” (J Med Chem, 2004)

Assays:
[1] = tested on: HCT-116; experiment: Growth inhibitory activity against human colon HCT116 cell line; format: functional
In short: (§1)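 Cell-line screen run at NCI by published procedures. […] The mean graph midpoint is taken across all human cancer cell lines successfully tested.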

[2] = tested on: NCI-H522; experiment: Growth inhibitory activity against human lung NCI-H522 cell line; format: functional; in short: as §1
[3] = tested on: HT-29; experiment: Growth inhibitory activity against human colon HT-29 cell line; format: functional; in short: as §1
[4] = tested on: SW-620; experiment: Growth inhibitory activity against human colon SW620 cell line; format: functional; in short: as §1
[5] = tested on: HCT-116; experiment: Diameter of zone of inhibition for cell colony formation of solid tumor HCT116 at the dose of 200 ug; format: functional, Homo sapiens
In short: (§2)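 HCT116, L1210 leukaemia and normal fibroblast cells were seeded in soft agar in separate 60 mm dishes. The compound was applied to a filter-paper disk laid on the agar. Colony-formation inhibition zones were read after 6–7 days at 37 °C and expressed in zone units (200 units = 6.5 mm; 950 = total inhibition; 0 = none). n > 2 unless otherwise indicated.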

[6] = tested on: HL-60; experiment: Growth inhibitory activity against human leukemia HL-60 (TB) cell line; format: functional; parameters: unit not given here
[7] = tested on: MCF7; experiment: Growth inhibitory activity against human breast MCF-7 cell line; format: functional; in short: as §1
[8] = tested on: Panel (Carcinoma cell lines); experiment: Mean graph mid point value for cytotoxic activity against human cancer cell lines was determined; format: functional; in short: as §1
[9] = tested on: RXF 393; experiment: Growth inhibitory activity against human renal RXF-393 cell line; format: functional; in short: as §1
[10] = Diameter of zone of inhibition for cell colony formation of normal fibroblast at the dose of 200 ug; Range is 0-11; format: functional, Homo sapiens
In short: (§3)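 Soft agar disk diffusion: leukemia (L1210), solid tumor (HCT116, or colon H15) and normal fibroblast cells seeded in soft agar in separate 60 mm dishes. Compound applied to a filter paper disk (dose in μg/disk) set on the agar. Colony-formation inhibition zones read after 6–7 days at 37 °C. 200 zone units = 6.5 mm; 950 = total inhibition; a range marks partial colony shrinkage. n > 2 unless noted.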

[11] = tested on: L1210; experiment: Diameter of zone of inhibition for cell colony formation of L1210 leukemia cell lines at the dose of 200 ug; format: functional, Mus musculus; in short: as §3
[12] = Diameter of zone of inhibition for cell colony formation of normal fibroblast at the dose of 200 ug; Range is 0-11.7; format: functional, Homo sapiens; in short: as §3
[13] = tested on: L1210; experiment: Diameter of zone of inhibition for cell colony formation of leukemia L1210 at the dose of 200 ug; Range is 1.3-5.85; format: functional, Mus musculus; in short: as §3
[14] = tested on: Mus musculus; experiment: Tumor growth delay of human HCT116 colorectal carcinoma in mice after intravenous administration at dose of 64 mg/kg; format: functional
In short: (§4)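 Female nude mice were implanted with HCT116 tumour tissue from donor mice and randomized once tumours averaged 100 mm3. The sodium salt in saline (pH 7.4) was given by iv bolus on days 1–5 and 8–12. Tumour volumes were recorded twice weekly. TGD = T − C, the time to reach 500 mm3 taken from a fitted tumour-growth model.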

[15] = tested on: Mus musculus; experiment: Tumor growth delay of human HCT116 colorectal carcinoma in mice after intravenous administration at dose of 85 mg/kg; format: functional; in short: as §4
[16] = tested on: Mus musculus; experiment: Tumor growth delay of human HCT116 colorectal carcinoma in mice after intravenous administration at dose of 128 mg/kg; format: functional; in short: as §4
[17] = Diameter of zone of inhibition for cell colony formation of normal fibroblast at the dose of 200 ug; Range is 0-16.9; format: functional, Homo sapiens; in short: as §3
[18] = tested on: L1210; experiment: Diameter of zone of inhibition for cell colony formation of leukemia L1210 at the dose of 200 ug; Range is 0-9.1; format: functional, Mus musculus; in short: as §3
[19] = tested on: L1210; experiment: Diameter of zone of inhibition for cell colony formation of leukemia L1210 at the dose of 190 ug; Range is 0-10.4; format: functional, Mus musculus; in short: as §3
[20] = Diameter of zone of inhibition for cell colony formation of normal fibroblast at the dose of 190 ug; Range is 0-16.575; format: functional, Homo sapiens; in short: as §3
[21] = tested on: HCT-116; experiment: Diameter of zone of inhibition for cell colony formation of solid tumor HCT116 at the dose of 190 ug; format: functional, Homo sapiens; in short: as §3
[22] = Diameter of zone of inhibition for cell colony formation of normal fibroblast at the dose of 210 ug; Range is 0-6.5; format: functional, Homo sapiens; in short: as §3
[23] = tested on: HCT-116; experiment: Diameter of zone of inhibition for cell colony formation of solid tumor HCT116 at the dose of 210 ug; format: functional, Homo sapiens; in short: as §2
[24] = tested on: L1210; experiment: Diameter of zone of inhibition for cell colony formation of leukemia L1210 at the dose of 210 ug; Range is 0-5.525; format: functional, Mus musculus; in short: as §3
[25] = Diameter of zone of inhibition for cell colony formation of normal fibroblast at the dose of 200 ug; Range is 0-2.6; format: functional, Homo sapiens; in short: as §3
[26] = tested on: L1210; experiment: Diameter of zone of inhibition for cell colony formation of leukemia L1210 at the dose of 200 ug; Range is 0-6.5; format: functional, Mus musculus; in short: as §3
[27] = Diameter of zone of inhibition for cell colony formation of normal fibroblast at the dose of 190 ug; Range is; format: functional, Homo sapiens; in short: as §3
[28] = tested on: L1210; experiment: Diameter of zone of inhibition for cell colony formation of leukemia L1210 at the dose of 190 ug; format: functional, Mus musculus; in short: as §3
[29] = tested on: L1210; experiment: Diameter of zone of inhibition for cell colony formation of leukemia L1210 at the dose of 210 ug; format: functional, Mus musculus; in short: as §3
[30] = tested on: HCT-116; experiment: Diameter of zone of inhibition for cell colony formation of solid tumor HCT116 at the dose of 210 ug: range is 6.5-8.125; format: functional, Homo sapiens; in short: as §2
[31] = Diameter of zone of inhibition for cell colony formation of normal fibroblast at the dose of 190 ug; Range is 0-.975; format: functional, Homo sapiens; in short: as §3
[32] = tested on: L1210; experiment: Diameter of zone of inhibition for cell colony formation of leukemia L1210 at the dose of 190 ug; Range is 3.75-4.875; format: functional, Mus musculus; in short: as §3
[33] = Diameter of zone of inhibition for cell colony formation of normal fibroblast at the dose of 190 ug; Range is 0-6.5; format: functional, Homo sapiens; in short: as §3
[34] = tested on: L1210; experiment: Diameter of zone of inhibition for cell colony formation of leukemia L1210 at the dose of 210 ug; Range is 0-11.375; format: functional, Mus musculus; in short: as §3
[35] = Diameter of zone of inhibition for cell colony formation of normal fibroblast at the dose of 210 ug; Range is 0-13; format: functional, Homo sapiens; in short: as §3
[36] = tested on: L1210; experiment: Diameter of zone of inhibition for cell colony formation of leukemia L1210 at the dose of 200 ug; format: functional, Mus musculus; in short: as §3
[37] = Diameter of zone of inhibition for cell colony formation of normal fibroblast at the dose of 210 ug; format: functional, Homo sapiens; in short: as §3

Compound: O=C(NS(=O)(=O)c1ccc(Cl)cc1)c1ccc(Cl)cc1Cl
- GI50 [1]: 5.3 µM
- GI50 [2]: 8.6 µM
- GI50 [3]: 54.8 µM
- GI50 [4]: 39.6 µM
- Inhibition [5]: 19.5 mm
- GI50 [6]: 34.7
- GI50 [7]: 1.5 µM
- MGM [8]: 26.3
- GI50 [9]: 11 µM
- Inhibition [10]: 11 mm
- Inhibition [11]: 6.5 mm

Compound: O=C(NS(=O)(=O)c1ccc(Cl)c(Cl)c1)c1ccc(Cl)cc1Cl
- Inhibition [5]: 18.2 mm
- Inhibition [12]: 11.7 mm
- Inhibition [13]: 5.85 mm

Compound: O=C(NS(=O)(=O)c1ccccc1)c1ccc(Cl)cc1Cl
- GI50 [1]: 5.4 µM
- Growth delay [14]: 14 days
- GI50 [2]: 18.7 µM
- GI50 [3]: 52 µM
- Growth delay [15]: 15 days
- Growth delay [16]: 22 days
- GI50 [4]: 8.6 µM
- GI50 [6]: 32.9
- GI50 [7]: 18.9 µM
- MGM [8]: 33.1
- GI50 [9]: 4.3 µM

Compound: O=C(NS(=O)(=O)c1ccc(F)cc1)c1ccc(Cl)cc1Cl
- Inhibition [5]: 28.6 mm
- Inhibition [17]: 16.9 mm
- Inhibition [18]: 9.1 mm

Compound: Cc1ccc(S(=O)(=O)NC(=O)c2ccc(Cl)cc2Cl)cc1
- Inhibition [19]: 10.4 mm
- Inhibition [20]: 16.57 mm
- Inhibition [21]: 27.3 mm

Compound: O=C(NS(=O)(=O)c1cc(Cl)cc(Cl)c1)c1ccc(Cl)cc1Cl
- Inhibition [22]: 6.5 mm
- Inhibition [23]: 12.35 mm
- Inhibition [24]: 5.52 mm

Compound: COC(=O)c1ccc(S(=O)(=O)NC(=O)c2ccc(Cl)cc2Cl)cc1
- Inhibition [5]: 21.12 mm
- Inhibition [25]: 2.6 mm
- Inhibition [26]: 6.5 mm

Compound: O=C(NS(=O)(=O)c1ccc([N+](=O)[O-])cc1)c1ccc(Cl)cc1Cl
- Inhibition [27]: 10.07 mm
- Inhibition [28]: 3.57 mm
- Inhibition [21]: 17.55 mm

Compound: Cc1cccc(S(=O)(=O)NC(=O)c2ccc(Cl)cc2Cl)c1
- Inhibition [22]: 6.5 mm
- Inhibition [29]: 6.5 mm
- Inhibition [30]: 8.12 mm

Compound: O=C(NS(=O)(=O)c1ccc(Cl)cc1)c1cccc(Br)c1
- Inhibition [28]: 6.82 mm
- Inhibition [21]: 10.4 mm
- Inhibition [31]: 0.97 mm

Compound: O=C(NS(=O)(=O)c1cccc(Cl)c1)c1ccc(Cl)cc1Cl
- Inhibition [32]: 4.87 mm
- Inhibition [33]: 6.5 mm
- Inhibition [21]: 16.73 mm

Compound: CN(C)c1ccc(S(=O)(=O)NC(=O)c2ccc(Cl)cc2Cl)cc1
- Inhibition [23]: 28.75 mm
- Inhibition [34]: 11.37 mm
- Inhibition [35]: 13 mm

Compound: O=C(NS(=O)(=O)c1ccc(Cl)cc1)c1ccc(C(F)(F)F)cc1C(F)(F)F
- Inhibition [5]: 16.9 mm
- Inhibition [12]: 11.7 mm
- Inhibition [36]: 0 mm

Compound: O=C(NS(=O)(=O)c1ccccc1Cl)c1ccc(Cl)cc1Cl
- Inhibition [23]: 0 mm
- Inhibition [29]: 0 mm
- Inhibition [37]: 0 mm
